pKi: −log10 of the molar value. Values after ≈ are worked out from the molar mass of the structure shown.
Assays:
[1] = biological target: T1, 4,4'-diapophytoene synthase (Staphylococcus aureus, UniProt A9JQL9); test: Inhibition of Staphylococcus aureus CrtM
T1 sequence (A9JQL9 whole entry): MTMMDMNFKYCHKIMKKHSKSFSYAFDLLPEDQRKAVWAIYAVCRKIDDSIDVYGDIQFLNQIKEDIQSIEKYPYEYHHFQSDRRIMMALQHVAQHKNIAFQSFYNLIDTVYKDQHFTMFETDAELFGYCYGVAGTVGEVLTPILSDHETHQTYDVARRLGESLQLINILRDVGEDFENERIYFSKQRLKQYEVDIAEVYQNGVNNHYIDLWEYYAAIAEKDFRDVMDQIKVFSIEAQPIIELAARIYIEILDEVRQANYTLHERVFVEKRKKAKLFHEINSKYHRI

Staphylococcus aureus [2] = test: Bactericidal activity against Staphylococcus aureus MTCC 740 assessed as inhibition of bacterial growth measured after 48 hrs by agar plate method; format: functional
How it was run: (§1)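 MBC: aliquots from microdilution wells without colour change subcultured on drug-free Mueller Hinton agar, 48 h at 37 °C aerobically. MBC is the lowest concentration with no visible growth. Triplicate.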

Escherichia coli [3] = test: Antibacterial activity against clinically isolated Escherichia coli RBRJ005 assessed as inhibition of bacterial growth at 50 uM measured after 48 hrs by agar well diffusion method; format: functional; settings: read-out: IZ
Staphylococcus aureus [4] = test: Antibacterial activity against Methicillin-resistant Staphylococcus aureus ATCC 33591 assessed as inhibition of bacterial growth at 50 uM measured after 48 hrs by agar well diffusion method; format: functional; settings: read-out: IZ
How it was run: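 Agar well diffusion on Mueller Hinton agar seeded with bacteria at 0.5 McFarland. […] Incubated 48 h at 37 °C aerobically; zone of inhibition diameter (mm) measured. Triplicate.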

Enterococcus faecalis [5] = test: Antibacterial activity against Enterococcus faecalis MTCC 439 assessed as inhibition of bacterial growth at 50 uM measured after 48 hrs by agar well diffusion method; format: functional; settings: read-out: IZ
Enterococcus faecalis [6] = test: Antibacterial activity against clinically isolated Enterococcus faecalis RBRJ015 assessed as inhibition of bacterial growth at 50 uM measured after 48 hrs by agar well diffusion method; format: functional; settings: read-out: IZ
Staphylococcus aureus [7] = test: Bactericidal activity against clinically isolated Methicillin-resistant Staphylococcus aureus assessed as inhibition of bacterial growth measured after 48 hrs by agar plate method; format: functional
Staphylococcus aureus [8] = test: Antibacterial activity against clinically isolated Staphylococcus aureus RBRJ010 assessed as inhibition of bacterial growth at 50 uM measured after 48 hrs by agar well diffusion method; format: functional; settings: read-out: IZ
Acinetobacter baumannii = test: Antibacterial activity against clinically isolated Acinetobacter baumannii RBRJ027 assessed as inhibition of bacterial growth at 50 uM measured after 48 hrs by agar well diffusion method; format: functional; settings: read-out: IZ
Klebsiella pneumoniae [9] = test: Antibacterial activity against clinically isolated Klebsiella pneumoniae RBRJ019 assessed as inhibition of bacterial growth at 50 uM measured after 48 hrs by agar well diffusion method; format: functional; settings: read-out: IZ
[10] = Cytotoxicity against mouse L929 cells assessed as reduction in cell viability measured after 72 hrs by MTT assay; format: toxicity, cell-based
How it was run: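 L929 cells (ATCC) grown in DMEM with 10% FBS and penicillin/streptomycin at 37 °C, 5% CO2; seeded at 5 × 10^3 cells per well and exposed to serial dilutions for 72 h, paclitaxel as positive control. MTT (5 mg mL−1), formazan dissolved in DMSO, absorbance at 490 nm; viability relative to control after blank subtraction; IC50 in μM.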

Klebsiella pneumoniae [11] = test: Antibacterial activity against clinically isolated Klebsiella pneumoniae RBRJ024 assessed as inhibition of bacterial growth at 50 uM measured after 48 hrs by agar well diffusion method; format: functional; settings: read-out: IZ
Staphylococcus aureus [12] = test: Antibacterial activity against Staphylococcus aureus MTCC 740 assessed as inhibition of bacterial growth measured after 48 hrs by broth microdilution method; format: functional
[13] = Selectivity index, ratio of IC50 for cytotoxicity against mouse L929 cells to MIC for antibacterial activity against clinically isolated Methicillin-resistant Staphylococcus aureus; format: toxicity, cell-based; settings: read-out: Selectivity Index
[14] = tested on: Staphylococcus epidermidis; test: Antibacterial activity against Staphylococcus epidermidis MTCC 435 assessed as inhibition of bacterial growth at 50 uM measured after 48 hrs by agar well diffusion method; format: functional; settings: read-out: IZ
Staphylococcus aureus [15] = test: Antibacterial activity against clinically isolated Staphylococcus aureus RBRJ010 assessed as inhibition of bacterial growth measured after 48 hrs by broth microdilution method; format: functional
Pseudomonas aeruginosa = test: Antibacterial activity against Pseudomonas aeruginosa MTCC 424 assessed as inhibition of bacterial growth at 50 uM measured after 48 hrs by agar well diffusion method; format: functional; settings: read-out: IZ
Escherichia coli [16] = test: Antibacterial activity against clinically isolated Escherichia coli RBRJ013 assessed as inhibition of bacterial growth at 50 uM measured after 48 hrs by agar well diffusion method; format: functional; settings: read-out: IZ
Enterobacter cloacae = test: Antibacterial activity against clinically isolated Enterobacter cloacae RBRJ017 assessed as inhibition of bacterial growth at 50 uM measured after 48 hrs by agar well diffusion method; format: functional; settings: read-out: IZ
Klebsiella pneumoniae [17] = test: Antibacterial activity against Klebsiella pneumoniae MTCC 109 assessed as inhibition of bacterial growth at 50 uM measured after 48 hrs by agar well diffusion method; format: functional; settings: read-out: IZ
Escherichia coli [18] = test: Antibacterial activity against Escherichia coli MTCC 119 assessed as inhibition of bacterial growth at 50 uM measured after 48 hrs by agar well diffusion method; format: functional; settings: read-out: IZ
Staphylococcus aureus [19] = test: Antibacterial activity against Methicillin-resistant Staphylococcus aureus ATCC 33591 assessed as inhibition of bacterial growth measured after 48 hrs by broth microdilution method; format: functional
Staphylococcus aureus [20] = test: Bactericidal activity against Methicillin-resistant Staphylococcus aureus ATCC 33591 assessed as inhibition of bacterial growth measured after 48 hrs by agar plate method; format: functional; how it was run: as §1
Staphylococcus aureus [21] = test: Antibacterial activity against Staphylococcus aureus MTCC 740 assessed as inhibition of bacterial growth at 50 uM measured after 48 hrs by agar well diffusion method; format: functional; settings: read-out: IZ
Staphylococcus aureus [22] = test: Antibacterial activity against clinically isolated Methicillin-resistant Staphylococcus aureus assessed as inhibition of bacterial growth at 50 uM measured after 48 hrs by agar well diffusion method; format: functional; settings: read-out: IZ
Staphylococcus aureus [23] = test: Antibacterial activity against clinically isolated Methicillin-resistant Staphylococcus aureus assessed as inhibition of bacterial growth measured after 48 hrs by broth microdilution method; format: functional
Staphylococcus aureus [24] = test: Bactericidal activity against clinically isolated Staphylococcus aureus RBRJ010 assessed as inhibition of bacterial growth measured after 48 hrs by agar plate method; format: functional
How it was run: (§2)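 MBC: 10 μL from wells showing no INT colour change after broth microdilution subcultured on drug-free Mueller Hinton agar, 48 h at 37 °C aerobically; lowest concentration with no visible growth taken as MBC (μM). Triplicate.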

[25] = tested on: Staphylococcus epidermidis; test: Bactericidal activity against Staphylococcus epidermidis MTCC 435 assessed as inhibition of bacterial growth measured after 48 hrs by agar plate method; format: functional; how it was run: as §2
[26] = tested on: Staphylococcus epidermidis; test: Antibacterial activity against Staphylococcus epidermidis MTCC 435 assessed as inhibition of bacterial growth measured after 48 hrs by broth microdilution method; format: functional

Compound | MBC (Staphylococcus aureus [2]) [µM] | zone of inhibition at 50 µM (Escherichia coli [3]) [mm] | zone of inhibition at 50 µM (Staphylococcus aureus [4]) [mm] | zone of inhibition at 50 µM (Enterococcus faecalis [5]) [mm] | zone of inhibition at 50 µM (Enterococcus faecalis [6]) [mm] | MBC (Staphylococcus aureus [7]) [µM] | zone of inhibition at 50 µM (Staphylococcus aureus [8]) [mm] | zone of inhibition at 50 µM (Acinetobacter baumannii) [mm] | zone of inhibition at 50 µM (Klebsiella pneumoniae [9]) [mm] | IC50 at 72 h [10] [nM] | zone of inhibition at 50 µM (Klebsiella pneumoniae [11]) [mm] | MIC (Staphylococcus aureus [12]) [µM] | zone of inhibition at 50 µM [14] [mm] | MIC (Staphylococcus aureus [15]) [µM] | zone of inhibition at 50 µM (Pseudomonas aeruginosa) [mm] | zone of inhibition at 50 µM (Escherichia coli [16]) [mm] | zone of inhibition at 50 µM (Enterobacter cloacae) [mm] | zone of inhibition at 50 µM (Klebsiella pneumoniae [17]) [mm] | zone of inhibition at 50 µM (Escherichia coli [18]) [mm] | zone of inhibition at 50 µM (Staphylococcus aureus [21]) [mm] | also measured
O=P(O)(O)C(CCCc1ccc(-c2ccc(Br)cc2)cc1)S(=O)(=O)O (stereo unspecified) | – | – | – | – | – | – | – | – | – | – | – | – | – | – | – | – | – | – | – | – | pKi [1]: 6.87
Cc1ccc(C(C)C)c(OCc2cn(CCCN3C(=O)C(=O)c4cc(F)ccc43)nn2)c1 | 15.6 (≈ 6.81 µg/mL) | 16.2 | 20.3 | 16.4 | 15.3 | 31.2 (≈ 13.6 µg/mL) | 23.2 | 14.7 | 15.4 | 31200 | 14.3 | 7.8 (≈ 3.4 µg/mL) | 16.2 | 7.8 (≈ 3.4 µg/mL) | 16 | 16.2 | 15.3 | 15.2 | 15.2 | 24.1 | selectivity ratio [13]: 2; MIC (Staphylococcus aureus [19]): 62.5 µM (≈ 27.3 µg/mL); MBC (Staphylococcus aureus [20]): 125 µM (≈ 54.6 µg/mL); zone of inhibition at 50 µM (Staphylococcus aureus [22]): 22.2 mm; MIC (Staphylococcus aureus [23]): 15.6 µM (≈ 6.81 µg/mL); MBC (Staphylococcus aureus [24]): 15.6 µM (≈ 6.81 µg/mL)
O=P(O)(O)C(CCCc1ccc(-c2ccccc2)cc1)S(=O)(=O)O (stereo unspecified) | – | – | – | – | – | – | – | – | – | – | – | – | – | – | – | – | – | – | – | – | pKi [1]: 8.22
CC(=O)O[C@H]1C(=O)[C@@]2(C)[C@H]([C@H](OC(=O)c3ccccc3)[C@]3(O)C[C@H](OC(=O)[C@H](O)[C@@H](NC(=O)c4ccccc4)c4ccccc4)C(C)=C1C3(C)C)[C@]1(OC(C)=O)CO[C@@H]1C[C@@H]2O [PACLITAXEL] | – | – | – | – | – | – | – | – | – | 62.5 | – | – | – | – | – | – | – | – | – | – | –
COc1ccc2c(c1)C(=O)C(=O)N2CCCn1cc(COc2cc(C)ccc2C(C)C)nn1 | 125 (≈ 56.1 µg/mL) | 17.2 | 25.3 | 12.6 | 11.3 | 7.8 (≈ 3.5 µg/mL) | 23.3 | 12.3 | 18.1 | – | 17.6 | 62.5 (≈ 28 µg/mL) | 15.7 | 15.6 (≈ 7 µg/mL) | 16.4 | 15.4 | 13.5 | 17.3 | 16.5 | 25.3 | MIC (Staphylococcus aureus [19]): 7.8 µM (≈ 3.5 µg/mL); MBC (Staphylococcus aureus [20]): 15.6 µM (≈ 7 µg/mL); zone of inhibition at 50 µM (Staphylococcus aureus [22]): 25.1 mm; MIC (Staphylococcus aureus [23]): 3.9 µM (≈ 1.75 µg/mL); MBC (Staphylococcus aureus [24]): 31.2 µM (≈ 14 µg/mL)
Cc1ccc(C(C)C)c(OCc2cn(CCN3C(=O)C(=O)c4ccccc43)nn2)c1 | 125 (≈ 50.6 µg/mL) | 15.2 | 18.2 | 15.4 | 18.3 | 125 (≈ 50.6 µg/mL) | 22.2 | 13.3 | 16.4 | 250000 | 16.5 | 62.5 (≈ 25.3 µg/mL) | 22.7 | 15.6 (≈ 6.31 µg/mL) | 18.2 | 14.4 | 16.5 | 18.3 | 18.6 | 20.2 | selectivity ratio [13]: 4; MBC [25]: 31.2 µM (≈ 12.6 µg/mL); MIC [26]: 15.6 µM (≈ 6.31 µg/mL); zone of inhibition at 50 µM (Staphylococcus aureus [22]): 20.2 mm; MIC (Staphylococcus aureus [23]): 62.5 µM (≈ 25.3 µg/mL); MBC (Staphylococcus aureus [24]): 31.2 µM (≈ 12.6 µg/mL)
Cc1ccc(C(C)C)c(OCc2cn(CCCN3C(=O)C(=O)c4cc(Cl)ccc43)nn2)c1 | 31.2 (≈ 14.1 µg/mL) | 15.2 | 20.5 | 14.2 | 14.1 | 62.5 (≈ 28.3 µg/mL) | 21.2 | 13.2 | 15.1 | 125000 | 14.8 | 15.6 (≈ 7.07 µg/mL) | 18.2 | 15.6 (≈ 7.07 µg/mL) | 13.3 | 15.5 | 15.7 | 14.3 | 14.2 | 22.1 | selectivity ratio [13]: 4; MIC (Staphylococcus aureus [19]): 62.5 µM (≈ 28.3 µg/mL); MBC (Staphylococcus aureus [20]): 125 µM (≈ 56.6 µg/mL); zone of inhibition at 50 µM (Staphylococcus aureus [22]): 21.3 mm; MIC (Staphylococcus aureus [23]): 31.2 µM (≈ 14.1 µg/mL); MBC (Staphylococcus aureus [24]): 31.2 µM (≈ 14.1 µg/mL)
O=P(O)(O)C(CCCc1ccc(-c2ccccc2)cc1)P(=O)(O)O | – | – | – | – | – | – | – | – | – | – | – | – | – | – | – | – | – | – | – | – | pKi [1]: 9.70

Source: ChEMBL document CHEMBL5357047, “The development of thymol-isatin hybrids as broad-spectrum antibacterial agents with potent anti-MRSA activity” (RSC Med Chem, 2024)
